Measured values published in ChEMBL document CHEMBL4411287, “Discovery and optimization of a series of 3-substituted indazole derivatives as multi-target kinase inhibitors for the treatment of lung squamous cell carcinoma” (Eur J Med Chem, 2019).
Positions count from the first letter of the chain named. Converted amounts (≈) assume the structure as drawn. The source made the active and inactive calls. The calls are words filed in the database; no cut-off is given here.

Columns and labels:
[1] = tested on: NCI-H2286; experiment: Antiproliferative activity against human NCI-H2286 cells harboring DDR2 mutation after 72 hrs by CCK8 assay; type: functional, cell-based; details: NCI-H2286, 72 h
How it was run: (§1)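 Cells seeded at low density in growth medium and compounds added the next day. Incubated 72 h, then proliferation read by sulforhodamine B, MTT or CCK-8. IC50 obtained by four-parameter concentration-response curve fitting.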

[2] = tested on: NCI-H2286; experiment: Antitumor activity against human NCI-H2286 cells xenografted in SCID mouse assessed as tumor growth inhibition at 50 mg/kg, po qd for 10 consecutive days relative to control; type: functional; details: read-out: TGI
How it was run: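 NCI-H2286 xenograft established by s.c. fragment implantation. At 100-150 mm³ mice were randomized (vehicle n=10, treated n=5) and given compound orally once daily for 10 days. Tumour volume = length×width²/2, measured twice weekly. TGI taken on the final day from change in volume relative to vehicle, with Student's t-test.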

[3] = tested on: T1, Discoidin domain-containing receptor 2 (Homo sapiens), Q16832 [I638F]; details: NCI-H2286, 100 nM
T1 sequence (whole entry): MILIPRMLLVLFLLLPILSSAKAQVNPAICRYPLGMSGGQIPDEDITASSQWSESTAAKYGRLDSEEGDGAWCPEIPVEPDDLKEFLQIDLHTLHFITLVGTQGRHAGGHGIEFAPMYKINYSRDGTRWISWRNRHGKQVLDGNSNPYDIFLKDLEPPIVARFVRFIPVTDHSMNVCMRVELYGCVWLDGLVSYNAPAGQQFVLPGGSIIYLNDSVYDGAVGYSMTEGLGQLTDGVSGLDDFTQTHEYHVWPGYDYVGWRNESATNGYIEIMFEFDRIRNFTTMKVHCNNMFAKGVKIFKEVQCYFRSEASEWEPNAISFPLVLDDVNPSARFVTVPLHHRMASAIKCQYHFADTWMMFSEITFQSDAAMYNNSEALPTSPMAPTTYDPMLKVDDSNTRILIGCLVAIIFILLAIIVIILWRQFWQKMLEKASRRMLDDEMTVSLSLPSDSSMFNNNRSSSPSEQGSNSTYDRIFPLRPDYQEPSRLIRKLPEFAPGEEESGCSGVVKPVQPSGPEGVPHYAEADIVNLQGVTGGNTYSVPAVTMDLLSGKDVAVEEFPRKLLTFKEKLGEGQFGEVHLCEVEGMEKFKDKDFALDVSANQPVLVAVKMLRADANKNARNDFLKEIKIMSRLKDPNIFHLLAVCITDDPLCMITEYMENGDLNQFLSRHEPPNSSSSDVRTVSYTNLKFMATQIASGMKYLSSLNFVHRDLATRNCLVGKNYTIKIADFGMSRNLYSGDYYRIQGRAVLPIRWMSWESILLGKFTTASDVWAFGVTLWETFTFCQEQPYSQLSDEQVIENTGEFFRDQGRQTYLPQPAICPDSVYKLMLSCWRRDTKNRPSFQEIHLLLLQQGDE

[4] = tested on: KG-1; experiment: Antiproliferative activity against FGFR1 fused human KG1 cells after 72 hrs by CCK8 assay; type: functional, cell-based; details: KG-1, 72 h; how it was run: as §1
[5] = tested on: SNU-16; experiment: Antiproliferative activity against FGFR2 amplified human SNU16 cells after 72 hrs by CCK8 assay; type: functional, cell-based; details: SNU-16, 72 h; how it was run: as §1
[6] = tested on: NCI-H716; experiment: Antiproliferative activity against FGFR2 amplified human NCI-H716 cells after 72 hrs by CCK8 assay; type: functional, cell-based; details: NCI-H716, 72 h; how it was run: as §1
[7] = Antiproliferative activity against human UM-UC-14 cells harboring FGFR3 mutation after 72 hrs by CCK8 assay; type: functional, cell-based; details: UMUC14, 72 h; how it was run: as §1
[8] = target: T2, Discoidin domain-containing receptor 2 (Homo sapiens) (UniProt Q16832); experiment: Inhibition of DDR2 (unknown origin) at 20 uM using poly (Glu, Tyr) 4:1 substrate after 60 mins by ELISA relative to control
T2 sequence (whole entry): T1 sequence (whole entry) with F638I
How it was run: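 ELISA with purified recombinant DDR2 on poly(Glu,Tyr) 4:1 precoated at 20 µg/mL. 10 µM ATP in HEPES pH 7.4 buffer with MgCl2, MnCl2, Na3VO4 and DTT, 1% DMSO; 60 min at 37 °C. Phosphotyrosine detected by PY99 and HRP anti-mouse IgG with o-phenylenediamine at A490. Inhibition = 1−A490/A490control; two separate experiments.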

[9] = Half life in ICR(CD-1) mouse at 10 mg/kg, po administered via gavage by triple quadrupole mass spectrometric analysis; type: ADME, organism-based; details: in vivo
How it was run: (§2)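 Oral gavage at 1 mg/mL in 1% Tween80/water to male ICR mice (18-22 g, n=3). Plasma sampled at 0.25, 0.5, 1, 2, 4, 8 and 24 h, protein precipitated with methanol:acetonitrile (1:1) containing internal standard, and quantified by UPLC-triple quadrupole MS. AUC and MRT were taken from per-animal time-concentration curves. Cmax is the maximum plasma level and Tmax the time to reach it.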

[10] = Tmax in ICR(CD-1) mouse at 10 mg/kg, po administered via gavage by triple quadrupole mass spectrometric analysis; type: ADME, organism-based; details: in vivo
How it was run: (§3)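 Dosed by gavage at 1 mg/mL in 1% Tween80/water to male ICR mice, 18-22 g, n=3. Blood taken at 0.25, 0.5, 1, 2, 4, 8 and 24 h. Plasma precipitated with methanol:acetonitrile (1:1) containing internal standard, then UPLC-MS/MS on a C18 column with an ammonium acetate/formic acid–acetonitrile gradient. Tmax read directly from the data; MRT calculated per animal from concentration–time curves.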

[11] = Cmax in ICR(CD-1) mouse at 10 mg/kg, po administered via gavage by triple quadrupole mass spectrometric analysis; type: ADME, organism-based; design: dose 10 mg/kg, route oral; details: in vivo; how it was run: as §2
[12] = AUC (0 to t) in ICR(CD-1) mouse at 10 mg/kg, po administered via gavage by triple quadrupole mass spectrometric analysis; type: ADME, organism-based; details: in vivo; how it was run: as §2
[13] = AUC (0 to infinity) in ICR(CD-1) mouse at 10 mg/kg, po administered via gavage by triple quadrupole mass spectrometric analysis; type: ADME, organism-based; design: dose 10 mg/kg, route oral, time infinity; details: in vivo; how it was run: as §2
[14] = MRT in ICR(CD-1) mouse at 10 mg/kg, po administered via gavage by triple quadrupole mass spectrometric analysis; type: ADME, organism-based; details: in vivo; how it was run: as §3
[15] = Solubility of compound; type: physicochemical
[16] = Permeability in human Caco2 cells at 5 uM after 120 mins by LC-MS/MS analysis relative to control; type: ADME, cell-based; details: Caco-2, read-out: Fabs
How it was run: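 Caco-2 (C2BBe1) monolayers grown confluent on collagen-coated transwell membranes. Buffer is HBSS with 10 mM HEPES at pH 7.4 and pH 6.8. Compound 5 µM added to the apical or basolateral side; duplicate samples taken at 120 min and analysed by LC-MS/MS. Results given as Papp A→B and B→A and efflux ratio B→A/A→B.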

[17] = Efflux ratio of permeability in human Caco2 cells at 5 uM after 120 mins by LC-MS/MS analysis; type: ADME, cell-based; details: Caco-2
How it was run: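 Caco-2 (C2BBe1) monolayers grown to confluence on collagen-coated transwell polycarbonate membranes. Compound at 5 μM added apically or basolaterally in HBSS with 10 mM HEPES at pH 7.4 and 6.8. Duplicate samples taken at 120 min and analysed by LC-MS/MS. Efflux ratio = Papp(B→A)/Papp(A→B).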

Question: With `Cc1nc(Nc2ncc(C(=O)Nc3c(C)cccc3Cl)s2)cc(N2CCN(CCO)CC2)n1` [DASATINIB] as the molecule, how does the IC50 [1] read?
Answer: 33.3 nM

Question: What about the inhibition in vivo at 50 mg/kg [2] of the same molecule?
Answer: 50.9%

Question: And the inhibition [3]?
Answer: Active

Question: What does the source list for `COc1cc(CCc2cc(NC(=O)c3ccc(N4C[C@@H](C)N[C@@H](C)C4)cc3)n[nH]2)cc(OC)c1` [FEXAGRATINIB]?
Answer: IC50 [4]: 5.8 nM; IC50 [5]: 19.6 nM; IC50 [6]: 5.9 nM; IC50 [7]: 4.5 nM

Question: For `Cn1cccc(C(=O)Nc2cccc(-c3ccc4[nH]ncc4c3)c2)c1=O`, which inhibition [8] is on record?
Answer: 76%

Question: What does the source list for `Cc1ccc(C(=O)Nc2cc(CN3CCN(C)CC3)cc(C(F)(F)F)c2)cc1-c1ccc2c(-c3cnn(C4CC4)c3)n[nH]c2c1`?
Answer: half-life [9]: 1.4 h; Tmax [10]: 1.67 h; Cmax [11]: 0.111 µg/mL; AUC(0-t) [12]: 0.0662 µg·h/mL; AUC(0-inf) [13]: 0.61 µg·h/mL; MRT [14]: 3.2 h; solubility [15]: 10 µM (≈ 6.14 µg/mL); Fa at 2 h, 5 µM [16]: 12%; efflux ratio at 2 h, 5 µM [17]: 42.7
